Test results taken from ChEMBL document CHEMBL1255424, “Antistaphylococcal activity of ACHN-490 tested alone and in combination with other agents by time-kill assay” (2010).
In brackets after ≈: the same amount, converted by molar mass.

Experiments:
Format in all cases: functional
Staphylococcus aureus [1] = test: Antibacterial activity against community-acquired methicillin-resistant panton-valentine leukocidin-positive Staphylococcus aureus isolate 1468 after 24 hrs by modified broth macrodilution method; details: isolate 1468, 24 h
How it was run: (§1)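 MIC read after 24 h incubation by modified broth macrodilution, validated per CLSI recommendations, against recent clinical MRSA isolates (hospital- and community-acquired, hVISA, VISA, VRSA). Daptomycin tests ran in Mueller-Hinton broth with added calcium.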

Staphylococcus aureus [2] = test: Antibacterial activity against vancomycin-intermediate Staphylococcus aureus isolate 1016 after 24 hrs by modified broth macrodilution method; details: isolate 1016, 24 h; how it was run: as §1
Staphylococcus aureus [3] = test: Antibacterial activity against vancomycin-intermediate Staphylococcus aureus isolate 555 after 24 hrs by modified broth macrodilution method; details: isolate 555, 24 h; how it was run: as §1
Staphylococcus aureus [4] = test: Antibacterial activity against community-acquired methicillin-resistant panton-valentine leukocidin-positive Staphylococcus aureus isolate 593 after 24 hrs by modified broth macrodilution method; details: isolate 593, 24 h; how it was run: as §1
Staphylococcus aureus [5] = test: Antibacterial activity against community-acquired methicillin-resistant panton-valentine leukocidin-positive Staphylococcus aureus isolate 1471 after 24 hrs by modified broth macrodilution method; details: isolate 1471, 24 h; how it was run: as §1
Staphylococcus aureus [6] = test: Antibacterial activity against vancomycin-intermediate Staphylococcus aureus isolate 1015 after 24 hrs by modified broth macrodilution method; details: isolate 1015, 24 h; how it was run: as §1
Staphylococcus aureus [7] = test: Antibacterial activity against vancomycin-intermediate Staphylococcus aureus isolate 1003 after 24 hrs by modified broth macrodilution method; details: isolate 1003, 24 h; how it was run: as §1
Staphylococcus aureus [8] = test: Antibacterial activity against hospital-acquired methicillin-resistant Staphylococcus aureus isolate 1808 after 24 hrs by modified broth macrodilution method; details: isolate 1808, 24 h; how it was run: as §1
Staphylococcus aureus [9] = test: Antibacterial activity against vancomycin-intermediate Staphylococcus aureus isolate 1005 after 24 hrs by modified broth macrodilution method; details: isolate 1005, 24 h; how it was run: as §1
Staphylococcus aureus [10] = test: Antibacterial activity against hospital-acquired methicillin-resistant Staphylococcus aureus isolate 1766 after 24 hrs by modified broth macrodilution method; details: isolate 1766, 24 h; how it was run: as §1
Staphylococcus aureus [11] = test: Antibacterial activity against vancomycin-intermediate Staphylococcus aureus isolate 1984 after 24 hrs by modified broth macrodilution method; details: isolate 1984, 24 h; how it was run: as §1
Staphylococcus aureus [12] = test: Antibacterial activity against vancomycin-intermediate Staphylococcus aureus after 24 hrs by modified broth macrodilution method; how it was run: as §1
Staphylococcus aureus [13] = test: Antibacterial activity against vancomycin-intermediate Staphylococcus aureus isolate 1017 after 24 hrs by modified broth macrodilution method; details: isolate 1017, 24 h; how it was run: as §1
Staphylococcus aureus [14] = test: Antibacterial activity against hospital-acquired methicillin-resistant Staphylococcus aureus isolate 1867 after 24 hrs by modified broth macrodilution method; details: isolate 1867, 24 h; how it was run: as §1
Staphylococcus aureus [15] = test: Antibacterial activity against hospital-acquired methicillin-resistant Staphylococcus aureus isolate 1806 after 24 hrs by modified broth macrodilution method; details: isolate 1806, 24 h; how it was run: as §1
Staphylococcus aureus [16] = test: Antibacterial activity against vancomycin-intermediate Staphylococcus aureus isolate 1011 after 24 hrs by modified broth macrodilution method; details: isolate 1011, 24 h; how it was run: as §1
Staphylococcus aureus [17] = test: Antibacterial activity against vancomycin-intermediate Staphylococcus aureus isolate 1008 after 24 hrs by modified broth macrodilution method; details: isolate 1008, 24 h; how it was run: as §1
Staphylococcus aureus [18] = test: Antibacterial activity against methicillin-resistant Staphylococcus aureus isolate 2003 after 24 hrs by modified broth macrodilution method; details: isolate 2003, 24 h; how it was run: as §1
Staphylococcus aureus [19] = test: Antibacterial activity against community-acquired methicillin-resistant panton-valentine leukocidin-positive Staphylococcus aureus isolate 813 after 24 hrs by modified broth macrodilution method; details: isolate 813, 24 h; how it was run: as §1
Staphylococcus aureus [20] = test: Antibacterial activity against vancomycin-resistant Staphylococcus aureus isolate 1264 after 24 hrs by modified broth macrodilution method; details: isolate 1264, 24 h; how it was run: as §1
Staphylococcus aureus [21] = test: Antibacterial activity against vancomycin-intermediate Staphylococcus aureus isolate 1012 after 24 hrs by modified broth macrodilution method; details: isolate 1012, 24 h; how it was run: as §1
Staphylococcus aureus [22] = test: Antibacterial activity against vancomycin-resistant Staphylococcus aureus isolate 510 after 24 hrs by modified broth macrodilution method; details: isolate 510, 24 h; how it was run: as §1
Staphylococcus aureus [23] = test: Antibacterial activity against vancomycin-resistant Staphylococcus aureus isolate 509 after 24 hrs by modified broth macrodilution method; details: isolate 509, 24 h; how it was run: as §1
Staphylococcus aureus [24] = test: Antibacterial activity against vancomycin-hetero-intermediate Staphylococcus aureus after 24 hrs by modified broth macrodilution method; how it was run: as §1
Staphylococcus aureus [25] = test: Antibacterial activity against vancomycin-intermediate Staphylococcus aureus isolate 1007 after 24 hrs by modified broth macrodilution method; details: isolate 1007, 24 h; how it was run: as §1
Staphylococcus aureus [26] = test: Antibacterial activity against community-acquired methicillin-resistant panton-valentine leukocidin-positive Staphylococcus aureus isolate 815 after 24 hrs by modified broth macrodilution method; details: isolate 815, 24 h; how it was run: as §1
Staphylococcus aureus [27] = test: Antibacterial activity against vancomycin-intermediate Staphylococcus aureus isolate 1004 after 24 hrs by modified broth macrodilution method; details: isolate 1004, 24 h; how it was run: as §1
Staphylococcus aureus [28] = test: Antibacterial activity against vancomycin-intermediate Staphylococcus aureus isolate 1013 after 24 hrs by modified broth macrodilution method; details: isolate 1013, 24 h; how it was run: as §1
Staphylococcus aureus [29] = test: Antibacterial activity against hospital-acquired methicillin-resistant Staphylococcus aureus isolate 1743 after 24 hrs by modified broth macrodilution method; details: isolate 1743, 24 h; how it was run: as §1
Staphylococcus aureus [30] = test: Antibacterial activity against community-acquired methicillin-resistant panton-valentine leukocidin-positive Staphylococcus aureus isolate 693 after 24 hrs by modified broth macrodilution method; details: isolate 693, 24 h; how it was run: as §1
Staphylococcus aureus [31] = test: Antibacterial activity against hospital-acquired methicillin-resistant Staphylococcus aureus isolate 1776 after 24 hrs by modified broth macrodilution method; details: isolate 1776, 24 h; how it was run: as §1
Staphylococcus aureus [32] = test: Antibacterial activity against community-acquired methicillin-resistant panton-valentine leukocidin-positive Staphylococcus aureus isolate 1469 after 24 hrs by modified broth macrodilution method; details: isolate 1469, 24 h; how it was run: as §1
Staphylococcus aureus [33] = test: Antibacterial activity against vancomycin-hetero-intermediate Staphylococcus aureus isolate 618 after 24 hrs by modified broth macrodilution method; details: isolate 618, 24 h; how it was run: as §1
Staphylococcus aureus [34] = test: Antibacterial activity against vancomycin-intermediate Staphylococcus aureus isolate 770 after 24 hrs by modified broth macrodilution method; details: isolate 770, 24 h; how it was run: as §1
Staphylococcus aureus [35] = test: Antibacterial activity against hospital-acquired methicillin-resistant Staphylococcus aureus isolate 1851 after 24 hrs by modified broth macrodilution method; details: isolate 1851, 24 h; how it was run: as §1
Staphylococcus aureus [36] = test: Antibacterial activity against vancomycin-resistant Staphylococcus aureus isolate 1263 after 24 hrs by modified broth macrodilution method; details: isolate 1263, 24 h; how it was run: as §1
Staphylococcus aureus [37] = test: Antibacterial activity against hospital-acquired methicillin-resistant Staphylococcus aureus isolate 1751 after 24 hrs by modified broth macrodilution method; details: isolate 1751, 24 h; how it was run: as §1
Staphylococcus aureus [38] = test: Antibacterial activity against vancomycin-intermediate Staphylococcus aureus isolate 511 after 24 hrs by modified broth macrodilution method; details: isolate 511, 24 h; how it was run: as §1
Staphylococcus aureus [39] = test: Antibacterial activity against vancomycin-intermediate Staphylococcus aureus isolate 1014 after 24 hrs by modified broth macrodilution method; details: isolate 1014, 24 h; how it was run: as §1
Staphylococcus aureus [40] = test: Antibacterial activity against community-acquired methicillin-resistant panton-valentine leukocidin-negative Staphylococcus aureus isolate 1470 after 24 hrs by modified broth macrodilution method; details: isolate 1470, 24 h; how it was run: as §1
Staphylococcus aureus [41] = test: Antibacterial activity against community-acquired methicillin-resistant panton-valentine leukocidin-positive Staphylococcus aureus isolate 950 after 24 hrs by modified broth macrodilution method; details: isolate 950, 24 h; how it was run: as §1
Staphylococcus aureus [42] = test: Antibacterial activity against vancomycin-resistant Staphylococcus aureus isolate 557 after 24 hrs by modified broth macrodilution method; details: isolate 557, 24 h; how it was run: as §1
Staphylococcus aureus [43] = test: Antibacterial activity against vancomycin-intermediate Staphylococcus aureus isolate 1010 after 24 hrs by modified broth macrodilution method; details: isolate 1010, 24 h; how it was run: as §1
Staphylococcus aureus [44] = test: Antibacterial activity against vancomycin-intermediate Staphylococcus aureus isolate 1009 after 24 hrs by modified broth macrodilution method; details: isolate 1009, 24 h; how it was run: as §1
Staphylococcus aureus [45] = test: Antibacterial activity against vancomycin-intermediate Staphylococcus aureus isolate 1287 after 24 hrs by modified broth macrodilution method; details: isolate 1287, 24 h; how it was run: as §1
Staphylococcus aureus [46] = test: Antibacterial activity against vancomycin-hetero-intermediate Staphylococcus aureus isolate 873 after 24 hrs by modified broth macrodilution method; details: isolate 873, 24 h; how it was run: as §1
Staphylococcus aureus [47] = test: Antibacterial activity against vancomycin-intermediate Staphylococcus aureus isolate 1006 after 24 hrs by modified broth macrodilution method; details: isolate 1006, 24 h; how it was run: as §1
Staphylococcus aureus [48] = test: Antibacterial activity against community-acquired methicillin-resistant panton-valentine leukocidin-positive Staphylococcus aureus isolate 1472 after 24 hrs by modified broth macrodilution method; details: isolate 1472, 24 h; how it was run: as §1
Staphylococcus aureus [49] = test: Antibacterial activity against vancomycin-susceptible Staphylococcus aureus after 24 hrs by modified broth macrodilution method
How it was run: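 MICs determined in recent clinical MRSA isolates by a modified broth macrodilution method per CLSI recommendations, with 24 h incubation. Daptomycin tests used Mueller-Hinton broth supplemented with calcium. Value is the lowest inhibitory drug concentration.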

Staphylococcus aureus [50] = test: Antibacterial activity against hospital-acquired methicillin-resistant Staphylococcus aureus isolate 1838 after 24 hrs by modified broth macrodilution method; details: isolate 1838, 24 h; how it was run: as §1
Staphylococcus aureus [51] = test: Antibacterial activity against vancomycin-resistant Staphylococcus aureus after 24 hrs by modified broth macrodilution method; how it was run: as §1

Nc1nc(/C(=N/O)C(=O)N[C@@H]2C(=O)N3C(C(=O)O)=C(/C=C4\CCN([C@@H]5CCNC5)C4=O)CS[C@H]23)ns1 [CEFTOBIPROLE]
MIC (Staphylococcus aureus [1]): 1 µg/mL (≈ 1.87 µM)
MIC (Staphylococcus aureus [2]): 4 µg/mL (≈ 7.48 µM)
MIC (Staphylococcus aureus [3]): 1 µg/mL (≈ 1.87 µM)
MIC (Staphylococcus aureus [4]): 1 µg/mL (≈ 1.87 µM)
MIC (Staphylococcus aureus [5]): 1 µg/mL (≈ 1.87 µM)
MIC (Staphylococcus aureus [6]): 1 µg/mL (≈ 1.87 µM)
MIC (Staphylococcus aureus [7]): 2 µg/mL (≈ 3.74 µM)
MIC (Staphylococcus aureus [8]): 1 µg/mL (≈ 1.87 µM)
MIC (Staphylococcus aureus [9]): 1 µg/mL (≈ 1.87 µM)
MIC (Staphylococcus aureus [10]): 2 µg/mL (≈ 3.74 µM)
MIC (Staphylococcus aureus [11]): 2 µg/mL (≈ 3.74 µM)
MIC (Staphylococcus aureus [12]): 0.5 µg/mL (≈ 0.935 µM)
MIC (Staphylococcus aureus [13]): 2 µg/mL (≈ 3.74 µM)
MIC (Staphylococcus aureus [14]): 2 µg/mL (≈ 3.74 µM)
MIC (Staphylococcus aureus [15]): 1 µg/mL (≈ 1.87 µM)
MIC (Staphylococcus aureus [16]): 4 µg/mL (≈ 7.48 µM)
MIC (Staphylococcus aureus [17]): 2 µg/mL (≈ 3.74 µM)
MIC (Staphylococcus aureus [18]): 2 µg/mL (≈ 3.74 µM)
MIC (Staphylococcus aureus [19]): 1 µg/mL (≈ 1.87 µM)
MIC (Staphylococcus aureus [20]): 0.5 µg/mL (≈ 0.935 µM)
MIC (Staphylococcus aureus [21]): 4 µg/mL (≈ 7.48 µM)
MIC (Staphylococcus aureus [22]): 1 µg/mL (≈ 1.87 µM)
MIC (Staphylococcus aureus [23]): 2 µg/mL (≈ 3.74 µM)
MIC (Staphylococcus aureus [24]): 2 µg/mL (≈ 3.74 µM)
MIC (Staphylococcus aureus [25]): 1 µg/mL (≈ 1.87 µM)
MIC (Staphylococcus aureus [26]): 0.5 µg/mL (≈ 0.935 µM)
MIC (Staphylococcus aureus [27]): 1 µg/mL (≈ 1.87 µM)
MIC (Staphylococcus aureus [28]): 2 µg/mL (≈ 3.74 µM)
MIC (Staphylococcus aureus [29]): 2 µg/mL (≈ 3.74 µM)
MIC (Staphylococcus aureus [30]): 1 µg/mL (≈ 1.87 µM)
MIC (Staphylococcus aureus [31]): 2 µg/mL (≈ 3.74 µM)
MIC (Staphylococcus aureus [32]): 1 µg/mL (≈ 1.87 µM)
MIC (Staphylococcus aureus [33]): 2 µg/mL (≈ 3.74 µM)
MIC (Staphylococcus aureus [34]): 2 µg/mL (≈ 3.74 µM)
MIC (Staphylococcus aureus [35]): 1 µg/mL (≈ 1.87 µM)
MIC (Staphylococcus aureus [36]): 2 µg/mL (≈ 3.74 µM)
MIC (Staphylococcus aureus [37]): 1 µg/mL (≈ 1.87 µM)
MIC (Staphylococcus aureus [38]): 2 µg/mL (≈ 3.74 µM)
MIC (Staphylococcus aureus [39]): 2 µg/mL (≈ 3.74 µM)
MIC (Staphylococcus aureus [40]): 2 µg/mL (≈ 3.74 µM)
MIC (Staphylococcus aureus [41]): 1 µg/mL (≈ 1.87 µM)
MIC (Staphylococcus aureus [42]): 1 µg/mL (≈ 1.87 µM)
MIC (Staphylococcus aureus [43]): 2 µg/mL (≈ 3.74 µM)
MIC (Staphylococcus aureus [44]): 2 µg/mL (≈ 3.74 µM)
MIC (Staphylococcus aureus [45]): 0.5 µg/mL (≈ 0.935 µM)
MIC (Staphylococcus aureus [46]): 2 µg/mL (≈ 3.74 µM)
MIC (Staphylococcus aureus [47]): 2 µg/mL (≈ 3.74 µM)
MIC (Staphylococcus aureus [48]): 1 µg/mL (≈ 1.87 µM)
MIC (Staphylococcus aureus [49]): 0.5 µg/mL (≈ 0.935 µM)
MIC (Staphylococcus aureus [50]): 2 µg/mL (≈ 3.74 µM)
MIC (Staphylococcus aureus [51]): 0.5 µg/mL (≈ 0.935 µM)
